Source: PubChem BioAssay (Johns Hopkins Ion Channel Center)
Shown are actives, neighbours in structure and some others; about 3.1% of the full set was active somewhere.
KCNQ1 inh: blocks the human KCNQ1 potassium channel; 310,000 tested, 1.3% active; CHO-K1 KCNQ1, FluxOR thallium flux fluorescence; stronger effect = higher value; B-score at 10 µM; P51787;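 active = compounds whose thallium flux B-score, printed positive for inhibition, exceeds three library SD while starting fluorescence stays within three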;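 note: channel opened by potassium depolarization with thallium stimulus after 20 min compound exposure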
KCNK3 inh: human KCNK3 channel inhibition, primary screen | CHO-KCNK3 thallium flux, FluxOR fluorescence; stronger effect = lower value | B-score at 10 µM | 340,000 tested, 0.84% active | O14649 | AID 602410;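 active = B-score under library mean minus 4 SD, starting fluorescence ratio at most library mean plus 5 SD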;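 note: more negative B-score means stronger inhibition of thallium flux through KCNK3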
Target sequence (O14649 whole entry, looked up): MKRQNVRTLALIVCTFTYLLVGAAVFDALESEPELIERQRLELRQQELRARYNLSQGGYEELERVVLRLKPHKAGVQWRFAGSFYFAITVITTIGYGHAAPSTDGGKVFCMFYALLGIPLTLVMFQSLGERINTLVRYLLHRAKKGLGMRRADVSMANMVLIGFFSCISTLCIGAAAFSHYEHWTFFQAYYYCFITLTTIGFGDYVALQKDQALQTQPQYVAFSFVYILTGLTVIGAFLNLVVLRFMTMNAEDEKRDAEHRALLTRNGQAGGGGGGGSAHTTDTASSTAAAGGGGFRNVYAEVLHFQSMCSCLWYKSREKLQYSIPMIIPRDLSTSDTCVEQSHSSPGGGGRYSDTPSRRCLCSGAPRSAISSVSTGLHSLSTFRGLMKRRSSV
KCNK9 inh: human KCNK9 channel inhibition | Q9NPC2 | HEK293 KCNK9, FluxOR thallium flux fluorescence; stronger effect = lower value | B-score at 10 µM | 310,000 tested, 1.2% active | AID 488922;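 active = ratio B-score over 3 SD below the library mean, with starting fluorescence within 5 SD of its mean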;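 note: negative B-score means less thallium flux so channel inhibition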
KCNQ1 act: potentiates or activates the human KCNQ1 potassium channel; P51787; 310,000 tested, 0.35% active; CHO-K1 KCNQ1, thallium flux FluxOR fluorescence; stronger effect = higher value; B-score at 10 µM;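 active = fluorescence ratio B-score, a plate-corrected score, at least three library SD, with initial intensity B-score within 5 SD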
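Assay system: stable KCNQ1 CHO-K1 line; medium: assay buffer, equal DMSO in all wells; timing: 90 min dye loading and 20 min compound exposure, both at room temperature; technique: kinetic FluxOR thallium fluorescence, 10-s 1-Hz baseline, 110-s post-stimulus read; read-out basis: B score of baseline-normalized fluorescence ratio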
hERG protect: compounds protecting human hERG from proarrhythmic drug block. Q12809. CHO-hERG, FluxOR thallium flux, dofetilide IC70 present. activation (rescue from dofetilide block), less the hit threshold, % at 10 µM. 310,000 tested, 0.51% active;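 active = activation above the mean of controls blocked by dofetilide plus 5 SD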;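 note: thallium influx through hERG after potassium depolarization seen as dye fluorescence rise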
KCNK9 inh conf: human KCNK9 inhibitor confirmation | 4,900 tested, 43% active | HEK293 KCNK9 cells, FluxOR thallium flux fluorescence | AID 492992 | inhibition, % at 10 µM | shares compounds with KCNK9 inh;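 active = thallium signal inhibited by more than 5 SD of the compound-free buffer control wells, on both duplicate plates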;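 note: 0% = assay buffer control wells without compound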
Kir21 sel: tests whether KCNK9 modulators also affect mouse Kir2.1 | AID 492993 | inhibition, % at 10 µM | Kir2.1 cells, FluxOR thallium flux fluorescence | 4,900 tested, 4% active | shares compounds with KCNK9 inh;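 active = thallium signal drop more than 5 SD beyond the mean of the no-compound control wells, seen in both duplicate plates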;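 note: signal is fluorescence rise after thallium addition divided by baseline fluorescence; plate controls were assay buffer only for no effect and full block by chlorpromazine control for full effect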
KCNK9 uninduced: second counter-screen for KCNK9 modulators: effect in non-induced cells | inhibition, % at 10 µM | 4,900 tested, 40% active | non-induced KCNK9-HEK293, FluxOR thallium flux | shares compounds with KCNK9 inh | AID 492997;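 active = thallium signal drop beyond 5 SD of the untreated control mean, on both duplicate plates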;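 note: plate controls were buffer only IC0 wells for no effect and SID17386958 at its maximal inhibitory level for full effect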
* hit, by the source's call; i = inactive; nt = no result shown.

SMILES	KCNQ1 inh	KCNK3 inh	KCNK9 inh	KCNQ1 act	hERG protect	KCNK9 inh conf	Kir21 sel	KCNK9 uninduced
O=C(COC(=O)c1c2c(nc3ccccc13)CCCCC2)c1ccc(Cl)s1	i	i	-13*	i	-5	46%*	i	i
Cc1ccc(C)c(CN2CCNC2=O)c1	i	i	i	i	-8	nt	nt	nt
CCOc1ccc(-n2c(SCC(=O)Nc3nccs3)nnc2-c2ccoc2C)cc1	i	i	i	i	-6	nt	nt	nt
Cc1onc(-c2ccccc2)c1C(=O)NNC(=S)NC(=O)/C=C/c1ccccc1	i	i	i	i	-11	nt	nt	nt
Cc1nsc(Nc2ccc([N+](=O)[O-])cc2)c1C#N	i	i	i	i	-2	nt	nt	nt
COc1ccc(CCN2C(=O)C3CC(C)=C(C)CC3C2=O)cc1OC (configuration not stated)	i	i	i	i	-7	nt	nt	nt
O=C(Nc1ccccc1N1CCCC1)c1cccc(Cl)c1Cl	i	i	i	i	-3	nt	nt	nt
Nc1c(-c2ccccc2)c(CSc2nc3ccccc3[nH]2)nn1-c1cccc(Cl)c1	i	i	-13*	i	-6	71%*	i	38%*
CCCOc1ccc(-c2c(=O)n(OCc3ccc([N+](=O)[O-])cc3)c3ccccc3[n+]2[O-])cc1	i	i	-11*	i	-4	50%*	i	34%*
Cc1ccc(NC(=O)C(C)N2CCCC2)cc1Cl (configuration not stated)	i	i	i	i	-2	nt	nt	nt
O=C(CCc1ccccc1)C(=O)N1CCCC(C(=O)c2cccc(Cl)c2)C1 (configuration not stated)	i	i	i	i	-6	i	32%*	37%*
O=C(NCC(=O)N1CC(O)CC1C(=O)N1CC(O)CC1C(=O)OCc1ccccc1)OCc1ccccc1 (configuration not stated)	i	i	i	i	-8	nt	nt	nt
CN(C)CC/C=C1\c2ccc(F)cc2Sc2cc(F)c(Cl)cc21	i	i	i	i	-19	i	45%*	i
CC(=O)c1ccc(-c2ccc(C(=O)NC3CCCCCC3)o2)cc1	i	i	i	i	-3	nt	nt	nt
CC(=O)n1cc([C@H]2C=C(C(=O)NCc3ccccc3)O[C@@H](OCCCCO)C2)c2ccccc21	i	i	i	i	-13	i	i	i
CC(=O)[C@@]1(O)CC[C@H]2[C@@H]3CCC4=CC(=O)CC[C@]4(C)[C@H]3CC[C@@]21C	i	i	i	i	-3	nt	nt	nt
c1ccc2cc(OCCOCCOc3ccc4ccccc4c3)ccc2c1	i	i	i	i	-12	i	i	i
CC(c1ccccc1)C(CC(=O)O)C(=O)Nc1ccc(Cl)c(Cl)c1 (configuration not stated)	i	i	i	i	-3	nt	nt	nt
CC1=NN(c2ccc(C(=O)O)cc2)C(=O)/C1=C/c1ccc(-c2ccccc2F)o1	i	i	i	i	-7	i	i	i
C1CCN(Cc2nnnn2CC2CCCO2)CC1 (configuration not stated)	i	i	i	i	-5	nt	nt	nt
CCOC(=O)C1=C(C)N(C)C(=O)NC1c1c(C)nn(-c2ccc(C)cc2)c1Cl (configuration not stated)	i	i	i	i	-12	i	i	i
CCCCOC(=O)c1ccc(NC(=O)c2ccccc2OC)cc1	i	i	-9.2*	i	-9	74%*	i	32%*
Cn1cc(CN2CCCC(CO)(Cc3ccccc3)C2)c2ccccc21 (configuration not stated)	i	i	i	i	-10	i	i	28%*
Cc1ccc(/C=C/C(O)=C2/C(=O)N(C)C3(C)CC2c2ccccc2O3)cc1 (configuration not stated)	i	i	-8.3*	i	-10	52%*	i	42%*
O=[N+]([O-])c1ccc(COc2ccc(CNc3ccccc3)cc2)cc1	i	i	i	i	-6	nt	nt	nt
SMILES	KCNQ1 inh	KCNK3 inh	KCNK9 inh	KCNQ1 act	hERG protect	KCNK9 inh conf	Kir21 sel	KCNK9 uninduced
Fc1ccc2c(c1)Sc1ccc(Cl)cc1CC2N1CCN(CCC2OCCO2)CC1 (configuration not stated)	i	i	i	i	-27	i	i	i
COc1cc(Cl)ccc1OCc1cc(C(=O)NCC(C)c2ccccc2)no1 (configuration not stated)	i	i	i	i	-8	i	i	i
CCOc1ccc(C(=O)c2cnc3ccccc3c2N2CCN(CC)CC2)cc1	i	i	i	i	-16	nt	nt	nt
COC(=O)N1c2ccccc2C=Cc2ccccc21	i	i	i	i	-6	nt	nt	nt
COc1ccc(C(=O)OC(C(=O)c2ccc(C)cc2)c2ccccc2)cc1 (configuration not stated)	i	i	-15*	i	-11	65%*	i	32%*
c1ccc(-c2nc3ccccc3[nH]2)cc1	i	i	i	i	-4	nt	nt	nt
CSCCC(NC(=O)COc1ccccc1)C(=O)OC(C)C(=O)Nc1ccccc1C (configuration not stated)	i	i	i	i	-10	nt	nt	nt
COc1ccc(/C=C/C(O)=C2/C(=O)N(C)C3(C)CC2c2ccccc2O3)cc1 (configuration not stated)	i	i	-10*	i	-12	41%*	i	30%*
CCCCCC(=O)O[C@]1(C(C)=O)CC[C@H]2[C@@H]3CCC4=CC(=O)CC[C@]4(C)[C@H]3CC[C@@]21C	12*	-10*	-13*	i	-5	66%*	i	45%*
COc1cc(C(=O)Nc2sc3c(c2C(=O)NCc2ccco2)CCCC3)cc(OC)c1OC	i	i	i	i	-10	nt	nt	nt
O=C(CCc1ccc(Oc2cc([N+](=O)[O-])cc([N+](=O)[O-])c2)cc1)N1CCCCCC1	i	i	-10*	i	-7	46%*	i	i
COC(=O)N/N=C/c1c(C)nn(-c2cccc(Cl)c2)c1Cl	i	i	-8.3*	i	-6	42%*	i	28%*
O=C1NN(c2ccccc2)C(=O)/C1=C/c1ccc(Sc2cccc3ccccc23)o1	i	i	i	i	-10	i	i	i
CCn1c2c(c3cc(OCC(C)C)ccc31)CCCC2=O	i	i	i	i	-3	i	i	i
CC(NC(=O)CNC(=O)C(Cc1ccccc1)NC(=O)OCc1ccccc1)C(N)=O (configuration not stated)	i	i	i	i	-6	nt	nt	nt
